From ChEMBL document CHEMBL2311305, “Antiproliferative potency of novel benzofuran-2-carboxamides on tumour cell lines: cell death mechanisms and determination of crystal structure” (Eur J Med Chem, 2013)
pIC50: −log10 of the molar value. Calls of active or inactive are those of the source. The calls are words filed in the database; no cut-off is given here.

Columns and labels:
SW-620 = test: Cytotoxicity against human SW620 cells after 72 hrs by MTT assay; assay type: functional, cell-based; settings: Homo sapiens, SW-620, 72 h
Summary of the method: (§1)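 Cells seeded at 3000-6000 per well on day 0, according to cell line doubling time. Compound added in five 10-fold dilutions, 72-h incubation, then MTT colorimetric read-out. Absorbances converted to percentage growth by NCI formulae. IC50 obtained by linear regression between the concentrations bracketing PG 50; ">100" assigned when no concentration reaches it. Quadruplicate points, three independent experiments.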

SK-BR-3 [1] = test: Induction of cell cycle arrest in human SKBR3 cells assessed as subG1 phase cells at 10 uM after 24 hrs by PI-staining based flow cytometric analysis (reference value: 25.1 +/- 0.4%); assay type: functional
SK-BR-3 [2] = test: Induction of apoptosis in human SKBR3 cells assessed as caspase3 activation at 5 uM after 24 to 48 hrs by caspase protease assay; assay type: functional, cell-based
Summary of the method: (§2)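 Compound at 5 µM on SK-BR-3 and 10 µM on SW620. Cells harvested after 24 and 48 h, washed in PBS, lysed 10 min on ice, centrifuged. Lysate diluted to 3 mg/mL protein and mixed with DTT-containing reaction buffer and caspase-3, -8 or -9 substrate. Incubated 90 min at 37 °C in the dark. Absorbance read at 405 nm, duplicates, compared with untreated control.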

SK-BR-3 [3] = test: Induction of cell cycle arrest in human SKBR3 cells assessed as G1 phase cells at 5 uM after 48 hrs by PI-staining based flow cytometric analysis (reference value: 53.3 +/- 1.5%); assay type: functional
MIA PaCa-2 = test: Cytotoxicity against human MIAPaCa2 cells after 72 hrs by MTT assay; assay type: functional, cell-based; settings: Homo sapiens, MIA PaCa-2, 72 h; summary of the method: as §1
SK-BR-3 [4] = test: Induction of cell cycle arrest in human SKBR3 cells assessed as G1 phase cells at 10 uM after 24 hrs by PI-staining based flow cytometric analysis (reference value: 40.1 +/- 0.7%); assay type: functional
SK-BR-3 [5] = test: Induction of cell cycle arrest in human SKBR3 cells assessed as G2/M phase cells at 10 uM after 48 hrs by PI-staining based flow cytometric analysis (reference value: 11.6 +/- 0.3%); assay type: functional
SK-BR-3 [6] = test: Induction of apoptosis in human SKBR3 cells assessed as caspase8 activation at 5 uM after 24 to 48 hrs by caspase protease assay; assay type: functional, cell-based; summary of the method: as §2
SK-BR-3 [7] = test: Induction of apoptosis in human SKBR3 cells assessed as caspase9 activation at 5 uM after 24 to 48 hrs by caspase protease assay; assay type: functional, cell-based; summary of the method: as §2
HeLa = test: Cytotoxicity against human HeLa cells after 72 hrs by MTT assay; assay type: functional, cell-based; settings: Homo sapiens, HeLa, 72 h; summary of the method: as §1
SK-BR-3 [8] = test: Induction of cell cycle arrest in human SKBR3 cells assessed as S phase cells at 10 uM after 48 hrs by PI-staining based flow cytometric analysis (reference value: 35.2 +/- 1.8%); assay type: functional
SK-BR-3 [9] = test: Induction of cell cycle arrest in human SKBR3 cells assessed as G2/M phase cells at 5 uM after 24 hrs by PI-staining based flow cytometric analysis (reference value: 33.7 +/- 0.3%); assay type: functional
SK-BR-3 [10] = test: Induction of cell cycle arrest in human SKBR3 cells assessed as subG1 phase cells at 10 uM after 48 hrs by PI-staining based flow cytometric analysis (reference value: 27.5 +/- 0.2%); assay type: functional
SK-BR-3 [11] = test: Induction of cell cycle arrest in human SKBR3 cells assessed as subG1 phase cells at 5 uM after 24 hrs by PI-staining based flow cytometric analysis (reference value: 25.1 +/- 0.4%); assay type: functional
SK-BR-3 [12] = test: Induction of cell cycle arrest in human SKBR3 cells assessed as subG1 phase cells at 5 uM after 48 hrs by PI-staining based flow cytometric analysis (reference value: 27.5 +/- 0.2%); assay type: functional
SK-BR-3 [13] = test: Induction of cell cycle arrest in human SKBR3 cells assessed as G1 phase cells at 5 uM after 24 hrs by PI-staining based flow cytometric analysis (reference value: 40.1 +/- 0.7%); assay type: functional
SK-BR-3 [14] = test: Cytotoxicity against human SKBR3 cells after 72 hrs by MTT assay; assay type: functional, cell-based; settings: SK-BR-3, 72 h; summary of the method: as §1
WI-38 = test: Cytotoxicity against human WI38 cells after 72 hrs by MTT assay; assay type: cell-based; settings: Homo sapiens, WI-38, 72 h; summary of the method: as §1
SK-BR-3 [15] = test: Induction of cell cycle arrest in human SKBR3 cells assessed as G2/M phase cells at 10 uM after 24 hrs by PI-staining based flow cytometric analysis (reference value: 33.7 +/- 0.3%); assay type: functional
SK-BR-3 [16] = test: Induction of cell cycle arrest in human SKBR3 cells assessed as G1 phase cells at 10 uM after 48 hrs by PI-staining based flow cytometric analysis (reference value: 53.3 +/- 1.5%); assay type: functional
SK-BR-3 [17] = test: Induction of cell cycle arrest in human SKBR3 cells assessed as S phase cells at 5 uM after 48 hrs by PI-staining based flow cytometric analysis (reference value: 35.2 +/- 1.8%); assay type: functional
SK-BR-3 [18] = test: Induction of cell cycle arrest in human SKBR3 cells assessed as S phase cells at 5 uM after 24 hrs by PI-staining based flow cytometric analysis (reference value: 26.2 +/- 2.3%); assay type: functional
SK-BR-3 [19] = test: Induction of cell cycle arrest in human SKBR3 cells assessed as S phase cells at 10 uM after 24 hrs by PI-staining based flow cytometric analysis (reference value: 26.2 +/- 2.3%); assay type: functional
MCF7 = test: Cytotoxicity against human MCF7 cells after 72 hrs by MTT assay; assay type: functional, cell-based; settings: Homo sapiens, MCF7, 72 h; summary of the method: as §1
SK-BR-3 [20] = test: Induction of cell cycle arrest in human SKBR3 cells assessed as G2/M phase cells at 5 uM after 48 hrs by PI-staining based flow cytometric analysis (reference value: 11.6 +/- 0.3%); assay type: functional

Cl.O=C(Nc1nc2ccc(C3=NCCN3)cc2[nH]1)c1cc2ccccc2o1
pIC50 (SW-620): 4.13 | Activity (SK-BR-3 [1]): 31.5% | Activity (SK-BR-3 [2]): Active | Activity (SK-BR-3 [3]): 21.8% | pIC50 (MIA PaCa-2): 4.04 | Activity (SK-BR-3 [4]): 70% | Activity (SK-BR-3 [5]): 15.9% | Activity (SK-BR-3 [6]): Active | Activity (SK-BR-3 [7]): Active | pIC50 (HeLa): 4.16 | Activity (SK-BR-3 [8]): 31.3% | Activity (SK-BR-3 [9]): 10% | Activity (SK-BR-3 [10]): 36.3% | Activity (SK-BR-3 [11]): 33.1% | Activity (SK-BR-3 [12]): 38.1% | Activity (SK-BR-3 [13]): 58.5% | pIC50 (SK-BR-3 [14]): 5.42 | pIC50 (WI-38): < 4.00 | Activity (SK-BR-3 [15]): 6.4% | Activity (SK-BR-3 [16]): 52.8% | Activity (SK-BR-3 [17]): 68.5% | Activity (SK-BR-3 [18]): 31.5% | Activity (SK-BR-3 [19]): 23.6% | pIC50 (MCF7): 5.15 | Activity (SK-BR-3 [20]): 9.7%
